The values that follow come from ChEMBL document CHEMBL4359831, “Chemoproteomics of an Indole-Based Quinone Epoxide Identifies Druggable Vulnerabilities in Vancomycin-Resistant Staphylococcus aureus” (J Med Chem, 2019).

Series [1] has as its system Staphylococcus aureus. Put plainly: Antibacterial activity against Staphylococcus aureus ATCC 29213 after 16 to 18 hrs by CLSI M07-A10 protocol based dilution method. The class given is functional. Put shortly: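 MIC against ATCC 29213 determined by a previously described protocol; values in μg/mL.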
Series [2] in a line: L-cysteine reactivity in pH 7.4 phosphate buffer assessed as compound remaining at 100 uM incubated for 1 hr by HPLC analysis.
Series [3] can be described thus: L-cysteine reactivity in pH 7.4 phosphate buffer assessed as pseudo first order rate constant at 100 uM measured at 10 mins time interval up to 60 mins by HPLC analysis.
Series [4] is described as follows: L-cysteine reactivity in pH 7.4 phosphate buffer at 100 uM preincubated for 1 hr followed by mono-bromobimane addition and measured after 30 mins by fluorescence based competition assay.
In series [5] the test system is Staphylococcus aureus. Briefly: Bactericidal activity against vancomycin-resistant Staphylococcus aureus HIP11714 at 10 times MIC measured up to 24 hrs by time kill assay. Format: functional, organism-based.
Series [6] deals with Staphylococcus aureus. Briefly: Binding affinity to soluble protein in Staphylococcus aureus ATCC 29213 cell lysates after 1 hr by Rhodamine azide fluorescence dependent gel-based ABPP assay. The note with it: Lysate. Format: functional. Put shortly: (§1)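 S. aureus soluble or fractionated membrane lysates were incubated 1 h with alkyne probe (0.01–100 μM), then Cu-catalysed click with rhodamine-azide. Proteomes were resolved by SDS-PAGE and visualised by in-gel fluorescence (gel-based ABPP).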

The subject of series [7] is Staphylococcus aureus. Briefly: Binding affinity to membrane protein in Staphylococcus aureus ATCC 29213 cell lysates after 1 hr by Rhodamine azide fluorescence dependent gel-based ABPP assay. The class given is functional. The note with it: Lysate. The gist of the method: as §1
Series [8] concerns Staphylococcus aureus. Briefly: Binding affinity to soluble protein in Staphylococcus aureus ATCC 29213 cells after 1 hr by Rhodamine azide fluorescence dependent gel-based ABPP assay. Format: functional, organism-based. Put shortly: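 Live S. aureus cultures were treated with probe (10 μM, 1 h), then lysed and fractionated into soluble and membrane proteomes. Labelling was assessed by rhodamine-azide click and SDS-PAGE fluorescence.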

The test system of series [9] is Staphylococcus aureus. Put plainly: Cysteine reactivity in iodoacetamide treated Staphylococcus aureus ATCC 29213 cell lysates at 10 uM incubated for 1 hr by Rhodamine azide fluorescence dependent gel-based competitive ABPP assay. The class given is subcellular. The note with it: Cell lysate. The gist of the method: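 Fractionated S. aureus soluble and membrane lysates were pretreated with excess iodoacetamide (10 mM), then chased with probe (10 μM). Read-out was rhodamine-azide click and SDS-PAGE in-gel fluorescence.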

The subject of series [10] is Escherichia coli. Briefly: Binding affinity to soluble protein in Escherichia coli ATCC 25922 cell lysates after 1 hr by Rhodamine azide fluorescence dependent gel-based ABPP assay. Format: functional. The note with it: Lysate.
Series [11] deals with Escherichia coli. Briefly: Binding affinity to membrane protein in Escherichia coli ATCC 25922 cell lysates after 1 hr by Rhodamine azide fluorescence dependent gel-based ABPP assay. Format: functional. The conditions noted are these: Lysate.
Series [12] relates to Staphylococcus aureus. Put plainly: Binding affinity to Staphylococcus aureus ATCC 29213 C-terminal His6-tagged MarR_12840 (Cys61 residue) expressed in Escherichia coli BL21(DE3) cells up to 100 uM incubated for 1 hr by Rhodamine azide fluorescence dependent gel-based ABPP assay. Put shortly:
(§2)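 Recombinant His-tagged MarR proteins were purified from E. coli by Ni-NTA, as wild type and as Cys→Ala variants (C61A MarR_12840; C12A MarR_05815). Proteins were labelled with probe at 0–100 μM for 1 h, then click with rhodamine-azide and SDS-PAGE fluorescence read-out.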

The test system of series [13] is Staphylococcus aureus. Briefly: Binding affinity to Staphylococcus aureus ATCC 29213 C-terminal His6-tagged MarR_05815 (Cys12 residue) expressed in Escherichia coli BL21(DE3) cells up to 100 uM incubated for 1 hr by Rhodamine azide fluorescence dependent gel-based ABPP assay. The gist of the method: as §2
The test system of series [14] is Staphylococcus aureus. Briefly: Binding affinity to Staphylococcus aureus ATCC 29213 C-terminal His6-tagged MarR_12840 C61A mutant expressed in Escherichia coli BL21(DE3) cells up to 100 uM incubated for 1 hr by Rhodamine azide fluorescence dependent gel-based ABPP assay. The gist of the method:
(§3)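 Recombinant His-tagged protein purified from E. coli by Ni-NTA affinity chromatography; wild-type and Cys-to-Ala variant treated with increasing alkyne quinone-epoxide probe (0–100 μM) for 1 h. Then Cu-catalysed click reaction with rhodamine-azide, SDS-PAGE resolution, and in-gel fluorescence visualisation of probe labelling.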

For series [15], the system named is Staphylococcus aureus. Put plainly: Binding affinity to Staphylococcus aureus ATCC 29213 C-terminal His6-tagged MarR_05815 C12A mutant expressed in Escherichia coli BL21(DE3) cells up to 100 uM incubated for 1 hr by Rhodamine azide fluorescence dependent gel-based ABPP assay. Put shortly: as §3
Series [16] relates to Escherichia coli. Put plainly: Binding affinity to soluble protein in Escherichia coli ATCC 25922 cells after 1 hr by Rhodamine azide fluorescence dependent gel-based ABPP assay. The class given is functional, organism-based.
Series [17] relates to Escherichia coli. Briefly: Binding affinity to membrane protein in Escherichia coli ATCC 25922 cells after 1 hr by Rhodamine azide fluorescence dependent gel-based ABPP assay. Format: functional, organism-based.
For series [18], the system named is Staphylococcus aureus. Briefly: Antibacterial activity against vancomycin-resistant Staphylococcus aureus SA-HIP-14300 after 16 to 18 hrs by CLSI M07-A10 protocol based dilution method. Format: functional.
Series [19] has as its system Staphylococcus aureus. Briefly: Antibacterial activity against vancomycin-resistant Staphylococcus aureus SA-HIP-11983 after 16 to 18 hrs by CLSI M07-A10 protocol based dilution method. The class given is functional.
In series [20] the test system is Staphylococcus aureus. Put plainly: Antibacterial activity against vancomycin-resistant Staphylococcus aureus AIS100050 after 16 to 18 hrs by CLSI M07-A10 protocol based dilution method. Format: functional.
For series [21], the system named is Staphylococcus aureus. Put plainly: Antibacterial activity against vancomycin-resistant Staphylococcus aureus SA-HIP-15178 after 16 to 18 hrs by CLSI M07-A10 protocol based dilution method. Format: functional.
The test system of series [22] is Staphylococcus aureus. Briefly: Antibacterial activity against vancomycin-resistant Staphylococcus aureus SA-71080 after 16 to 18 hrs by CLSI M07-A10 protocol based dilution method. The class given is functional.
The subject of series [23] is Staphylococcus aureus. Put plainly: Antibacterial activity against vancomycin-resistant Staphylococcus aureus HIP11714 after 16 to 18 hrs by CLSI M07-A10 protocol based dilution method. Format: functional.
For series [24], the system named is Staphylococcus aureus. Put plainly: Antibacterial activity against vancomycin-resistant Staphylococcus aureus HIP14300 after 16 to 18 hrs by CLSI M07-A10 protocol based dilution method. Format: functional.
Series [25] concerns Staphylococcus aureus. Briefly: Antibacterial activity against vancomycin-resistant Staphylococcus aureus 1002434 after 16 to 18 hrs by CLSI M07-A10 protocol based dilution method. The class given is functional.
The test system of series [26] is Staphylococcus aureus. Put plainly: Bactericidal activity against Staphylococcus aureus ATCC 29213 at 1 to 10 times MIC preincubated up to 24 hrs under shaking condition followed by bacterial plating on Tryptic Soy agar and measured after 18 to 20 hrs by time kill assay. The class given is functional, organism-based.
Series [27] is described as follows: Selectivity index, ratio of CC50 for African green monkey Vero cells to MIC90 for Staphylococcus aureus ATCC 29213. The class given is toxicity. The conditions noted are these: read-out: Selectivity Index.

Converted amounts (≈) assume the structure as drawn. The source made the active and inactive calls.

As a reminder, the MIC is the smallest concentration in the dilution series that meets the test's criterion for growth inhibition. In turn, `Cc1cc2c([nH]c3ccccc32)c2c1C(=O)C1OC1C2=O` (centres undefined) displayed a minimal inhibitory concentration (MIC) against Staphylococcus aureus [1] greater than 16 µg/mL. For the same molecule, in series [2], the Activity worked out at 86%.
For `CCn1c2ccccc2c2cc(C)c3c(c21)C(=O)C1OC1C3=O` (centres undefined) the same measures were 2 µg/mL (≈ 6.55 µM) and 93%.
On the same counts, the results for `CCn1c2ccccc2c2ccc3c(c21)C(=O)C1OC1C3=O` (centres undefined) are 2 µg/mL (≈ 6.87 µM) and 33%.
Turning to `CC(C)n1c2ccccc2c2ccc3c(c21)C(=O)C1OC1(c1ccccc1)C3=O` (centres undefined), the MIC against Staphylococcus aureus [1] was greater than 64 µg/mL. Moreover, in series [3], the K was found to be 0.78 ×10⁻² /min. Besides, the outcome in series [4] was Active.
Regarding `CCCCCCCCCC(=O)N[C@@H](Cc1c[nH]c2ccccc12)C(=O)N[C@@H](CC(N)=O)C(=O)N[C@@H](CC(=O)O)C(=O)N[C@@H]1C(=O)NCC(=O)N[C@@H](CCCN)C(=O)N[C@H](CC(=O)O)C(=O)N[C@H](C)C(=O)N[C@@H](CC(=O)O)C(=O)NCC(=O)N[C@H](CO)C(=O)N[C@@H]([C@@H](C)CC(=O)O)C(=O)N[C@@H](CC(=O)c2ccccc2N)C(=O)O[C@@H]1C`, in the series on Staphylococcus aureus [5], the outcome was Active.
The molecule `COc1ccc(C23OC2C(=O)c2c(ccc4c5ccccc5n(C(C)C)c24)C3=O)cc1` (centres undefined) displayed an MIC in the series on Staphylococcus aureus [1] greater than 64 µg/mL.
On to `Cn1c2ccccc2c2ccc3c(c21)C(=O)C1OC1C3=O` (centres undefined), for which the MIC against Staphylococcus aureus [1] was found to be 4 µg/mL (≈ 14.4 µM). Moreover, the Activity in series [2] was found to be 27%.
`CC(C)n1c2ccccc2c2ccc3c(c21)C(=O)C1OC1(c1ccc(Br)cc1)C3=O` (centres undefined) registered an MIC with Staphylococcus aureus [1] greater than 64 µg/mL.
As to `O=C1c2ccc3c4ccccc4n(-c4ccccc4)c3c2C(=O)C2OC12` (centres undefined), in the series on Staphylococcus aureus [1], the MIC was 2 µg/mL (≈ 5.89 µM). Besides, the Activity in series [2] was 57%.
On the same counts, the results for `O=C1c2ccc3c([nH]c4ccccc43)c2C(=O)C2OC12` (centres undefined) are 4 µg/mL (≈ 15.2 µM) and 33%.
Regarding `C#CCCCn1c2ccccc2c2ccc3c(c21)C(=O)C1OC1(c1ccccc1)C3=O` (centres undefined), the MIC in the series on Staphylococcus aureus [1] is greater than 64 µg/mL. The result (in [4]; in the series with Staphylococcus aureus [7]; in the series with Staphylococcus aureus [8]) was Active. Also, the result with Staphylococcus aureus [6] was inactive.
Consider `CC(C)n1c2ccccc2c2ccc3c(c21)C(=O)C1(c2ccc(Br)cc2)OC1C3=O` (centres undefined), for which inhibition of growth in the series with Staphylococcus aureus [1] (MIC) required 1 µg/mL (≈ 2.17 µM).
Consider `C#CCCCn1c2ccccc2c2ccc3c(c21)C(=O)C1OC1C3=O` (centres undefined), for which, in the series with Staphylococcus aureus [1], the MIC was determined as 1 µg/mL (≈ 3.04 µM). Besides, the outcome (in series [4]; with Staphylococcus aureus [7]; in the series with Staphylococcus aureus [8]; with Escherichia coli [10]; in the series with Escherichia coli [11]) was Active. Moreover, the Activity result with Staphylococcus aureus [6], with Staphylococcus aureus [12] and with Staphylococcus aureus [13] was “Dose-dependent effect” in each case. Also, the result with Staphylococcus aureus [9], in the series on Staphylococcus aureus [14], in the series on Staphylococcus aureus [15], with Escherichia coli [16] and in the series with Escherichia coli [17] was inactive.
In the series with Staphylococcus aureus [1], `Cc1cc2c3ccccc3n(C(C)C)c2c2c1C(=O)C1OC1C2=O` (centres undefined) displayed an MIC of 4 µg/mL (≈ 12.5 µM). In addition, the Activity in series [2] is 84%.
In the case of `CCc1cc2c3ccccc3n(C(C)C)c2c2c1C(=O)C1OC1C2=O` (centres undefined), the MIC against Staphylococcus aureus [1] is 64 µg/mL (≈ 192 µM). Further, the Activity in series [2] stood at 88%.
As for `CN[C@H](CC(C)C)C(=O)N[C@H]1C(=O)N[C@@H](CC(N)=O)C(=O)N[C@H]2C(=O)N[C@H]3C(=O)N[C@H](C(=O)N[C@H](C(=O)O)c4cc(O)cc(O)c4-c4cc3ccc4O)[C@H](O)c3ccc(c(Cl)c3)Oc3cc2cc(c3O[C@@H]2O[C@H](CO)[C@@H](O)[C@H](O)[C@H]2O[C@H]2C[C@](C)(N)[C@H](O)[C@H](C)O2)Oc2ccc(cc2Cl)[C@H]1O` [VANCOMYCIN], the MIC in the series with Staphylococcus aureus [18] is greater than 64 µg/mL; against Staphylococcus aureus [19] it was 32 to 64 µg/mL (≈ 22.1 to 44.2 µM); in the series on Staphylococcus aureus [20], 32 to 64 µg/mL (≈ 22.1 to 44.2 µM); in the series with Staphylococcus aureus [21] it was 32 to 64 µg/mL (≈ 22.1 to 44.2 µM); with Staphylococcus aureus [22], 32 to 64 µg/mL (≈ 22.1 to 44.2 µM); against Staphylococcus aureus [23], greater than 64 µg/mL. Further, the MIC in the series with Staphylococcus aureus [24] and in the series with Staphylococcus aureus [25] was greater than 64 µg/mL in each case.
Consider `CC(C)n1c2ccccc2c2ccc3c(c21)C(=O)C1(c2ccccc2)OC1C3=O` (centres undefined), for which it took 0.0625 µg/mL (≈ 0.164 µM) to inhibit growth with Staphylococcus aureus [1] (MIC). Also, in the series on Staphylococcus aureus [26], the result was Active. The selectivity ratio in [27] was greater than 200.
Turning to `COc1ccc(C23OC2C(=O)c2ccc4c5ccccc5n(C(C)C)c4c2C3=O)cc1` (centres undefined), inhibition of growth against Staphylococcus aureus [1] (MIC) required 0.5 µg/mL (≈ 1.22 µM).
